Rows were chosen to be rich in hits. Some 3.5% of all compounds tested hit in one or more screens of this group.
RGS4 pot: RGS4 potentiation or activation. HEK293 M3R/inducible RGS4, carbachol calcium flux Fluo4; active compounds read low. AID 463111. 310,000 compounds, 0.92% hits. B-score at 10 µM;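 active = B-score of the integrated calcium signal more than 4 SD below the library mean, with starting fluorescence not abnormally high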;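 also: negative B-score means reduced calcium response which marks RGS4 activation or potentiation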
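Reagent: ECmax carbachol challenge; Test system: M3R-expressing HEK293 line, RGS4 induced by doxycycline; Schedule: overnight RGS4 induction, 30 min dye load 37 °C, 20 min compound RT; Detection: calcium dye Fluo4 fluorescence; Read-out: Agonist-evoked peak-minus-minimum fluorescence over baseline, integrated ratio, B score.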
MrgX1 antagonist: blocks BAM8-22 activation of human MrgX1 receptor; B-score at 10 µM; Q96LB2; 310,000 compounds, 1.3% hits; AID 588676; MRGX1-HEK293 calcium flux, Fluo-4, BAM8-22 antagonism; active compounds read low;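 active = calcium-response B-score plate-corrected more than 3 library SD below zero, starting fluorescence within 5 deviations, no agonist response on first addition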;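 also: peak minus trough fluorescence over baseline after final BAM8-22 challenge near maximal dose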
Target sequence (Q96LB2 whole entry, looked up): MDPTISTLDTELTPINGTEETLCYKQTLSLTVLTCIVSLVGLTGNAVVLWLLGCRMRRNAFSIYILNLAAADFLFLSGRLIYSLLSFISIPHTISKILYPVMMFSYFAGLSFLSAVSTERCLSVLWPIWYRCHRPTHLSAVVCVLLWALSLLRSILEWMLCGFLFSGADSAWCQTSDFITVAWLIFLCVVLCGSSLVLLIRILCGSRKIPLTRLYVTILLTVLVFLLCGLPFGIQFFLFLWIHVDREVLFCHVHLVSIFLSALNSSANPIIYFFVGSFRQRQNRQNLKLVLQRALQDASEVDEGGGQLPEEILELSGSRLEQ
MrgX1 agonist: activates human MrgX1 receptor signaling | MrgX1-HEK293 cells, Fluo-4 calcium fluorescence, agonist mode; active compounds read high | 310,000 compounds, 0.44% hits | AID 588627 | B-score at 10 µM;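 active = calcium response B-score plate-corrected fluorescence ratio at least 3 library SD, with starting fluorescence B-score inside 5 SD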
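Material – MrgX1-expressing HEK293 cells · Input – 15,000 cells seeded per well · Dosing – compound as first of three additions · Times – overnight seeding, then 1 h dark dye loading · Measured by – kinetic Fluo-4 NW fluorescence of intracellular calcium · Read-out – B-scored fluorescence response ratio · Benchmarks – positive and negative control wells on each plate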
MrgX1 PAM: human MrgX1 positive allosteric modulation, primary screen | MrgX1-HEK293, Fluo-4 calcium flux, FDSS; active compounds read high | B-score at 10 µM | 310,000 compounds, 0.63% hits | Q96LB2;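 active = plate-corrected calcium response at least 3 library SD above typical, normal starting fluorescence, not activating the receptor alone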;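 also: compound read alongside a low EC10 to EC30 dose of BAM8-22 agonist; peak minus trough fluorescence over baseline measured at the second addition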
RGS4 block: human RGS4 inhibition; P49798; HEK293 M3R/RGS4 inducible, Fluo-4 calcium flux; active compounds read high; triggered by carbachol at its EC20; B-score at 10 µM; 310,000 compounds, 0.45% hits; AID 463165;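 active = B-score, a plate-corrected calcium signal, over three deviations above library mean, with baseline fluorescence within five deviations of library mean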;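 also: RGS4 expression induced by doxycycline in cells with stable M3 receptor; B-score is computed from the integrated fluorescence ratio over baseline after carbachol; higher B-score means a larger calcium signal and so more RGS4 inhibition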
Target sequence (P49798 whole entry, looked up): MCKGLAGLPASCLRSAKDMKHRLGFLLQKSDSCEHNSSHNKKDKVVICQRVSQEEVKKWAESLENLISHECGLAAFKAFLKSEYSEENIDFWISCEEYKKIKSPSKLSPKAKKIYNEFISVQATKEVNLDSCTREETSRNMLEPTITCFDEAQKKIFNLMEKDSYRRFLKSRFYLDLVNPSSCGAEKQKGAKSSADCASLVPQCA
RGS4 inh valid: validation of RGS4 inhibitors; calcium response, % at 10 µM; shares compounds with RGS4 block; 1,700 compounds, 65% hits; HEK293 M3R/RGS4, carbachol calcium Fluo-4 fluorescence; carbachol added at its EC20; 0 = buffer wells, 100 = carbachol control; AID 492999;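 active = duplicate-averaged calcium response above the buffer-only control mean plus 5 SD of those controls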;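 also: integrated fluorescence ratio F max minus min over baseline F0; higher response in RGS4-induced cells means RGS4 inhibition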
RGS4 uninduced: checks RGS4 inhibitor effects in non-induced HEK293 M3R cells; shares compounds with RGS4 block; carbachol calcium Fluo-4; submaximal (EC20) carbachol stimulus; buffer wells 0%, carbachol control wells 100%; activity (percent), % at 10 µM; 1,900 compounds, 20% hits; AID 493000; call rule not given here;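 also: RGS4 induction absent so cells express M3R without RGS4; higher means more calcium signal and flags a non-specific hit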
RGS4 inh ctr2: second counter-screen for RGS4 inhibitors: non-induced cells without carbachol; HEK293 M3R/RGS4 non-induced, Fluo-4 calcium, no carbachol; normalised: buffer wells 0%, carbachol wells 100%; shares compounds with RGS4 block; 1,900 compounds, 22% hits; calcium response (agonist-mode artifact), % at 10 µM;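 active = duplicate-averaged calcium rise in uninduced cells above buffer wells' mean plus 5 SD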
Each line names hits and unclear results; the compound was inactive in the other large screens (follow-up assays come after a bar, where shown).

O=C(O)C1=NOC(CNc2ncc(C(F)(F)F)cc2Cl)C1 (stereo unspecified)	RGS4 block 5 | RGS4 inh valid 5.0% | RGS4 uninduced 48% | RGS4 inh ctr2 inactive
COCCNC(=O)C/C(C)=N/NC(=O)C(=O)NC1CCCCC1	none
N#CC1=C(N)Oc2cc(O)c(Cl)cc2C1c1ccccc1F (stereo unspecified)	none
S=C(Nc1ccccc1)Nc1nc2ccccc2n1CCOc1ccc(Br)cc1	RGS4 block 5.05 | RGS4 inh valid 10.5% | RGS4 uninduced inactive | RGS4 inh ctr2 inactive
Cc1cccc2sc(NNC(=O)c3ccc(S(=O)(=O)N4CC(C)CC(C)C4)cc3)nc12 (stereo unspecified)	RGS4 block 6.5 | RGS4 inh valid 10% | RGS4 uninduced inactive | RGS4 inh ctr2 inactive
COc1ccc2nc(C)cc(Nc3ccc(C)cc3)c2c1	none
COc1cc(CN2CCCC(C(=O)c3ccc4c5c(cccc35)CC4)C2)cc(OC)c1O (stereo unspecified)	none
O=S1(=O)CCC(N=Cc2ccc(-c3ccc(Cl)cc3)o2)C1 (stereo unspecified)	RGS4 block 5.68 | RGS4 inh valid 7.5% | RGS4 uninduced inactive | RGS4 inh ctr2 inactive
Cc1cc(Cl)ccc1Nc1ncccc1C(N)=O	RGS4 block 5.35 | RGS4 inh valid 11.5% | RGS4 uninduced inactive | RGS4 inh ctr2 inactive
Cc1ccc(-n2sc3ccccc3c2=O)cc1S(=O)(=O)N1CCCCC1	none
CCc1nnc(NC(=O)c2cc(-c3cccnc3)nc3ccccc23)s1	none | RGS4 uninduced inactive | RGS4 inh ctr2 inactive
CC(C)CN1C(=S)SC(C)(C)C1n1oc(=O)n(-c2ccccc2)c1=O (stereo unspecified)	none
COc1nc(N(C)C)nc(N(C#N)S(=O)(=O)c2ccc(C)cc2)n1	none
O=C(Nc1nnc(-c2ccc3c(c2)OCCO3)o1)C1CCCCC1	RGS4 block 8.41 | RGS4 inh valid 7.0% | RGS4 uninduced inactive | RGS4 inh ctr2 inactive
Cc1cccc(-c2ncc(CN3CCCC(CO)(Cc4ccccc4C)C3)cn2)c1 (stereo unspecified)	none
Cc1ccccc1S(=O)(=O)Oc1cccc2c(O)cccc12	none
CCC(CC)C(=O)N1CC(=O)Nc2ccc(F)cc2C1c1ccc(F)cc1 (stereo unspecified)	none
CC1=NOC(=O)/C1=C/c1ccc(O)c(Br)c1	MrgX1 agonist 38.2, RGS4 block 9.07 | RGS4 inh valid 30.5% | RGS4 uninduced inactive | RGS4 inh ctr2 67.5%
CC1(C)CC(=O)C(C(C2=C(O)CC(C)(C)CC2=O)c2cccs2)C(=O)C1 (stereo unspecified)	RGS4 block 5.7 | RGS4 inh valid 24% | RGS4 uninduced 58% | RGS4 inh ctr2 inactive
CSc1cccc(N=C2C(=O)Nc3ccccc32)c1	MrgX1 agonist 32, RGS4 block 16 | RGS4 inh valid 24% | RGS4 uninduced inactive | RGS4 inh ctr2 7.5%
COCCNC(=S)N(CCc1c(C)[nH]c2ccc(Cl)cc12)Cc1cccs1	RGS4 block 5 | RGS4 inh valid 6.0% | RGS4 uninduced inactive | RGS4 inh ctr2 inactive
COc1ccc2c(c1)Cc1sc(NC(=O)c3ccco3)nc1-2	none | RGS4 uninduced inactive | RGS4 inh ctr2 inactive
Cc1cccc2cc(/C=C/C(=O)c3ccco3)c(Cl)nc12	none
CC(=N\Nc1ccccc1)/C(=N/O)C(=O)Nc1ccccc1	none | RGS4 uninduced inactive | RGS4 inh ctr2 inactive
CCOC(=O)[C@@H]1[C@H]2COc3ccc(Br)cc3[C@@H]2N2C(=O)N(c3ccc(C)cc3)C(=O)[C@]12C	none
Cc1ccc(C(C[N+](=O)[O-])Sc2ccc(N)cc2)cc1 (stereo unspecified)	MrgX1 agonist 33, RGS4 block 14 | RGS4 inh valid 28% | RGS4 uninduced inactive | RGS4 inh ctr2 inactive
CCOc1ccc(CCNC(=O)c2ccc(CS(=O)Cc3ccc(Cl)cc3)o2)cc1OCC (stereo unspecified)	none
CN(C)CCC(=O)c1cccc(Br)c1	RGS4 block 6.79 | RGS4 inh valid inactive | RGS4 uninduced inactive | RGS4 inh ctr2 28.5%
CN(C)/N=C/C=C1\CCC/C(=C\c2ccc(F)c(F)c2)C1=O	RGS4 block 23 | RGS4 inh valid 8.5% | RGS4 uninduced inactive | RGS4 inh ctr2 inactive
COc1cccc(-c2c(C(=O)N/N=C/c3cccs3)nnn2-c2nonc2N)c1	MrgX1 antagonist -7.6 | RGS4 uninduced 40% | RGS4 inh ctr2 inactive
COc1cc(/C=C/C(=O)O)cc(S(=O)(=O)Nc2ccc(F)cc2)c1OC	none
CCOC(=O)Nc1ccc2c(CN3CCC(C(=O)OC)CC3)cc(=O)oc2c1	RGS4 block 4.9 | RGS4 inh valid 24% | RGS4 uninduced inactive | RGS4 inh ctr2 inactive
COc1ccc(Nc2nnc(-c3ccc(C)cc3)c3ccccc23)cc1C(=O)N1CCCCC1	none | RGS4 uninduced inactive | RGS4 inh ctr2 inactive
COCc1c(C(=O)NC(C)c2ccc(S(N)(=O)=O)cc2)oc2ccccc12 (stereo unspecified)	none
O=c1[nH]c2ccc(Br)cc2c(-c2ccccc2)c1CN1CCOCC1	RGS4 block 7.5 | RGS4 inh valid 19% | RGS4 uninduced 48% | RGS4 inh ctr2 inactive
CC(=O)Nc1cccc(C(=O)OCC(=O)Nc2c(C)nn(-c3ccccc3)c2C)c1	none
CN(C)c1ccc(/C=C(\NC(=O)c2ccccc2)C(=O)NCc2cccnc2)cc1	none | RGS4 inh valid inactive | RGS4 uninduced inactive | RGS4 inh ctr2 inactive
N#CC1=C(N)OC2=C(C(=O)CCC2)C1c1ccccc1 (stereo unspecified)	none
CCc1ccccc1NC(=O)CSc1nc(-c2ccccc2)nn1C(=O)c1cccc([N+](=O)[O-])c1	none
O=C(N/C(=C/c1cccc(Br)c1)c1nc(=S)[nH][nH]1)c1ccccc1	RGS4 block 7.2 | RGS4 inh valid 45% | RGS4 uninduced inactive | RGS4 inh ctr2 96%

Screens from PubChem.
